{"source": "ChEMBL document CHEMBL4765328", "about": "(Eur J Med Chem, 2020)", "key": {"[1]": {"experiment": "Cytotoxicity against mouse E0771 cells assessed as cell growth inhibition after 72 hrs by MTT assay", "type": "functional", "details": "EO771"}, "HeLa [2]": {"test_system": "HeLa", "experiment": "Induction of apoptosis in human HeLa cells assessed as increase in cleavage of caspase 9 at 10 nM after 24 hrs by Western blot analysis", "type": "functional, cell-based", "method_in_brief": "(§1)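 HeLa cells treated 24 or 48 h, then washed in cold PBS and lysed in 0.1% Triton X-100/RNase A at 0 °C. Lysates were cleared at 15,000 x g. 10 µg protein was run on SDS-PAGE and blotted to PVDF, blocked in 5% BSA, and probed 2 h at room temperature with primary antibodies. HRP secondary and ECL detection followed; β-actin reprobe served as loading control.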"}, "Jurkat": {"test_system": "Jurkat", "experiment": "Antiproliferative activity against human Jurkat cells assessed as inhibition of cell growth", "type": "functional, cell-based", "method_in_brief": "(§2)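 Compounds from 10 mM DMSO stocks; final DMSO ≤0.25%. Growth inhibition of cancer cell lines read from dose-response curves; IC50 as mean ± SEM of at least three independent experiments.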"}, "HeLa [3]": {"test_system": "HeLa", "experiment": "Induction of apoptosis in human HeLa cells assessed as early apoptotic cells at 10 nM measured after 24 hrs by Annexin V-FITC/propidium iodide staining based flow cytometry (reference value: 2.1 %)", "type": "functional"}, "HUVEC [4]": {"test_system": "HUVEC", "experiment": "Antivascular activity against HUVEC assessed as effect on segment length in preformed capillary like tube network at 10 nM incubated for 1 hr by imaging analysis", "type": "functional, cell-based", "details": "Homo sapiens", "method_in_brief": "(§3)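 HUVECs used at passages 1–6 in M200 with low-serum growth supplement. 6 x 10^4 cells seeded on gelled Matrigel (37 °C, 30 min) and left 6 h to form tubes. Preformed networks then treated 1 h at 10 or 100 nM and photographed at five fields per well. Image analysis gave segment length, mesh area and number, covered area and branch points; three independent experiments.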"}, "HeLa [5]": {"test_system": "HeLa", "experiment": "Induction of apoptosis in human HeLa cells assessed as reduction in mcl-1 protein expression at 10 nM after 24 hrs by Western blot analysis", "type": "functional, cell-based"}, "HeLa [6]": {"test_system": "HeLa", "experiment": "Induction of microtubule network depolymerization in human HeLa cells assessed as appearance of disorganised microtubules at 10 nM after 24 hrs by immunofluorescence staining based confocal microscopic analysis", "type": "cell-based", "method_in_brief": "(§4)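 HeLa cells treated 24 h at 10, 50 or 100 nM. They were then fixed in cold 4% formaldehyde for 15 min and stained with anti-β-tubulin for 2 h at room temperature. Alexa 488 secondary and DAPI counterstain followed; imaged by confocal microscopy at 20X.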"}, "HeLa [7]": {"test_system": "HeLa", "experiment": "Induction of apoptosis in human HeLa cells assessed as increase in PARP cleavage at 10 nM after 24 hrs by Western blot analysis", "type": "functional, cell-based", "method_in_brief": "as §1"}, "HeLa [8]": {"test_system": "HeLa", "experiment": "Downregulation of BubR1 expression in human HeLa cells at 10 nM after 24 hrs by Western blot analysis", "type": "functional, cell-based", "method_in_brief": "as §1"}, "HUVEC [9]": {"test_system": "HUVEC", "experiment": "Antivascular activity against HUVEC assessed as inhibition of capillary like tube formation at 10 nM incubated for 1 hr by matrigel based assay", "type": "functional, cell-based", "details": "Homo sapiens", "method_in_brief": "as §3"}, "HeLa [10]": {"test_system": "HeLa", "experiment": "Induction of mitochondrial membrane potential loss in human HeLa cells assessed as cells with polarized mitochondrial membrane at 10 nM after 48 hrs by JC-1 dye-based flow cytometric analysis (reference value: 94.3 %)", "type": "functional"}, "SEM cells [11]": {"test_system": "SEM cells", "experiment": "Potency index, ratio of CA-4 IC50 to compound IC50 for human SEM cells assessed as inhibition of cell growth", "type": "functional"}, "SEM cells [12]": {"test_system": "SEM cells", "experiment": "Antiproliferative activity against human SEM cells assessed as inhibition of cell growth", "type": "functional, cell-based", "method_in_brief": "as §2"}, "HUVEC [13]": {"test_system": "HUVEC", "experiment": "Antivascular activity against HUVEC assessed as effect on meshes area in preformed capillary like tube network at 10 nM incubated for 1 hr by imaging analysis", "type": "functional, cell-based", "details": "Homo sapiens", "method_in_brief": "as §3"}, "Bos taurus": {"species": "Bos taurus", "experiment": "Inhibition of [3H]colchicine binding to bovine brain tubulin at 0.5 uM relative to control", "type": "tissue-based", "method_in_brief": "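[3H]colchicine binding to purified tubulin, with tubulin at 0.5 µM and colchicine at 5 µM. Compounds tested at 5 and 0.5 µM. CA-4 was run in contemporaneous experiments for comparison.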"}, "HL-60": {"test_system": "HL-60", "experiment": "Antiproliferative activity against human HL-60 cells assessed as inhibition of cell growth", "type": "functional, cell-based", "method_in_brief": "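Growth inhibition of cancer cell lines read from dose-response curves; IC50 as mean ± SEM of at least three independent experiments.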"}, "HeLa [14]": {"test_system": "HeLa", "experiment": "Induction of mitochondrial membrane potential loss in human HeLa cells assessed as cells with depolarized mitochondrial membrane at 10 nM after 24 hrs by JC-1 dye-based flow cytometric analysis (reference value: 5.7 %)", "type": "functional"}, "[15]": {"experiment": "Inhibition of bovine brain tubulin polymerisation preincubated with compound followed by GTP addition and measured after 20 mins by turbidimetry based spectrophotometric method", "type": "tissue-based, Bos taurus", "method_in_brief": "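Bovine brain tubulin (10 µM) in glutamate buffer, preincubated with varying compound concentrations at 30 °C, then cooled to 0 °C. GTP added to 0.4 mM final, then warmed to 30 °C in a recording spectrophotometer. Assembly followed by turbidity at 350 nm.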"}, "HeLa [16]": {"test_system": "HeLa", "experiment": "Induction of apoptosis in human HeLa cells assessed as increase in PARP cleavage at 10 nM after 48 hrs by Western blot analysis", "type": "functional, cell-based", "method_in_brief": "as §1"}, "HeLa [17]": {"test_system": "HeLa", "experiment": "Induction of apoptosis in human HeLa cells assessed as increase in bcl-2 phosphorylation at 10 nM after 48 hrs by Western blot analysis", "type": "functional, cell-based", "method_in_brief": "as §1"}, "Daoy": {"test_system": "Daoy", "experiment": "Potency index, ratio of CA-4 IC50 to compound IC50 for human Daoy cells assessed as inhibition of cell growth", "type": "functional"}, "HeLa [18]": {"test_system": "HeLa", "experiment": "Induction of apoptosis in human HeLa cells assessed as viable cells at 10 nM measured after 24 hrs by Annexin V-FITC/propidium iodide staining based flow cytometry (reference value: 89.57 %)", "type": "functional", "details": "read-out: Activity"}, "HeLa [19]": {"test_system": "HeLa", "experiment": "Induction of mitochondrial membrane potential loss in human HeLa cells assessed as cells with polarized mitochondrial membrane at 10 nM after 24 hrs by JC-1 dye-based flow cytometric analysis (reference value: 94.3 %)", "type": "functional"}, "HeLa [20]": {"test_system": "HeLa", "experiment": "Induction of microtubule network depolymerization in human HeLa cells assessed as appearance of disorganised microtubules at 100 nM after 24 hrs by immunofluorescence staining based confocal microscopic analysis", "type": "cell-based", "method_in_brief": "as §4"}, "[21]": {"experiment": "Antitumor activity mouse E0771 cells implanted in C57BL/6 mouse assessed as reduction tumor mass at 5 mg/kg, ip administered every other day relative to control", "type": "functional, EO771", "design": "scale not given: the % may be the effect or the level left", "method_in_brief": "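Seven-week-old female C57BL/6 mice received 4 x 10^5 E0771 cells orthotopically in the mammary fat pad and were randomized once tumors were palpable. Dosing was ip every other day at 5 or 15 mg/kg, with DMSO vehicle in 100 µL. Caliper volume was V=(D×d²)/2, and tumor weight was taken at endpoint; n=5/group. Analysis used two-way ANOVA with Bonferroni.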"}, "HeLa [22]": {"test_system": "HeLa", "experiment": "Induction of apoptosis in human HeLa cells assessed as increase in bcl-2 phosphorylation at 10 nM after 24 hrs by Western blot analysis", "type": "functional, cell-based", "method_in_brief": "as §1"}, "HeLa [23]": {"test_system": "HeLa", "experiment": "Downregulation of BubR1 expression in human HeLa cells at 10 nM after 48 hrs by Western blot analysis", "type": "functional, cell-based", "method_in_brief": "as §1"}, "HeLa [24]": {"test_system": "HeLa", "experiment": "Induction of apoptosis in human HeLa cells assessed as necrotic cells at 10 nM measured after 24 hrs by Annexin V-FITC/propidium iodide staining based flow cytometry (reference value: 2.26 %)", "type": "functional"}, "HeLa [25]": {"test_system": "HeLa", "experiment": "Induction of apoptosis in human HeLa cells assessed as late apoptotic cells at 10 nM measured after 24 hrs by Annexin V-FITC/propidium iodide staining based flow cytometry (reference value: 6.07 %)", "type": "functional"}}, "note": "Activity calls are given as the source filed them. No cut-off for these calls is given here."}
{"smiles": "CCOc1ccc2c(C(=O)c3cc(OC)c(OC)c(OC)c3)c(N)oc2c1", "values": [{"measurement": "GI50", "setting": "[1]", "value": 15.6, "unit": "nM"}, {"measurement": "Activity", "setting": "HeLa [2]", "value": "Active"}, {"measurement": "IC50", "setting": "Jurkat", "value": 0.28, "unit": "nM"}, {"measurement": "Activity", "setting": "HeLa [3]", "value": 6.72, "unit": "%"}, {"measurement": "Activity", "setting": "HUVEC [4]", "value": "Active"}, {"measurement": "Activity", "setting": "HeLa [5]", "value": "Active"}, {"measurement": "Activity", "setting": "HeLa [6]", "value": "Active"}, {"measurement": "Activity", "setting": "HeLa [7]", "value": "Active"}, {"measurement": "Activity", "setting": "HeLa [8]", "value": "Active"}, {"measurement": "Activity", "setting": "HUVEC [9]", "value": "Active"}, {"measurement": "Activity", "setting": "HeLa [10]", "value": 45.3, "unit": "%"}, {"measurement": "Ratio IC50", "setting": "SEM cells [11]", "value": 16}, {"measurement": "IC50", "setting": "SEM cells [12]", "value": 0.31, "unit": "nM"}, {"measurement": "Activity", "setting": "HUVEC [13]", "value": "Active"}, {"measurement": "inhibition", "setting": "Bos taurus", "value": 86, "unit": "%"}, {"measurement": "IC50", "setting": "HL-60", "value": 2.7, "unit": "nM"}, {"measurement": "Activity", "setting": "HeLa [14]", "value": 24.3, "unit": "%"}, {"measurement": "IC50", "setting": "[15]", "value": 370, "unit": "nM"}, {"measurement": "Activity", "setting": "HeLa [16]", "value": "Active"}, {"measurement": "Activity", "setting": "HeLa [17]", "value": "Active"}, {"measurement": "Ratio IC50", "setting": "Daoy", "value": 2460}, {"measurement": "viability at 0.01 µM", "setting": "HeLa [18]", "value": 64.5, "unit": "%"}, {"measurement": "Activity", "setting": "HeLa [19]", "value": 75.7, "unit": "%"}, {"measurement": "Activity", "setting": "HeLa [20]", "value": "Active"}, {"measurement": "Activity", "setting": "[21]", "value": 16.9, "unit": "%"}, {"measurement": "Activity", "setting": "HeLa [22]", "value": "Active"}, {"measurement": "Activity", "setting": "HeLa [23]", "value": "Active"}, {"measurement": "Activity", "setting": "HeLa [24]", "value": 14.77, "unit": "%"}, {"measurement": "Activity", "setting": "HeLa [25]", "value": 14.05, "unit": "%"}]}
